Tested on: MS2 coat protein
Experiment: apparent Kd, MS2 coat protein; higher = weaker binding; RNA-MaP array; FMN 200 µM where present
Summary of the method: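 In 100 mM Tris-HCl pH 7.5, 80 mM KCl, 4 mM MgCl2, BSA, DTT, yeast tRNA and Tween-20, SNAP-549-labelled MS2 coat protein was titrated from 0.7 or 1.5 nM, doubling to 3 µM, over designs transcribed by stalled E. coli RNA polymerase on Illumina sequencing-chip clusters. This was done first without ligand, then with ligand held constant. After green signal was normalised to red-channel RNA signal and control-cluster median Fmax, the apparent Kd was taken as the median of filtered per-cluster binding-curve fits.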

[1] = designed as: OFF switch for flavin mononucleotide, no ligand
[2] = ligand present: flavin mononucleotide, designed as: OFF switch for flavin mononucleotide
[3] = designed as: ON switch for flavin mononucleotide, no ligand
[4] = ligand present: flavin mononucleotide, designed as: ON switch for flavin mononucleotide

Row | Sequence | apparent Kd [1] [nM] | apparent Kd [2] [nM] | apparent Kd [3] [nM] | apparent Kd [4] [nM]
1 | CUCAGACAUGAGGAUCACCCAUGUUAGGAUAUAUAAAAGAGCGGCAGAGCGCUCUUCCAUAGAAGGAGCAGUGU | 27.2 | 27.7 | – | –
2 | AAAAGAGUAGGAUAUCUGACGCGAAACAUGAGGAUCACCCAUGUAGGGCGGUCCUGCUUAAGAGAAGGGCUCAAAU | 99.6 | 230 | – | –
3 | CUUUAGUGAGGAUAUCAGUAGUAAUACAAUAGUAUUACUAUUGAGAAGGCACAUGAGGAUCACCCAUGUUCCUC | 24.6 | 141 | – | –
4 | AUGAAGUCAGGAUAUCGUUAAUUUAGUUGUUUGUAUUAGUUCGAGAAGGGACAUGAGGAUCACCCAUGUAAGUA | 31.7 | 38.5 | – | –
5 | GCCAGGAUGUAAGGAUAUGCUGAGGAAUACUCAGCAGAAGGUACAUGAGGAUCACCCAUGUAAUCCUAAUAAUAAUAACCUGGC | 11.1 | 16.6 | – | –
6 | UGGCGUAUCGAAGGAUAUCUGGGCUUACUCGGAGGAUCGACAUGAGGAUCACCCAUGUAUGACCAAGAGAAGGUCGAGGACGUA | 141 | 253 | – | –
7 | UGCAGGCGAGGAUAUGCUCGGGUUGCUUGUCGAGAGGAUGCACAUGAGGAUCACCCAUGUAGAAGGUGUCUAUG | 47.5 | 56.2 | – | –
8 | GCCAGUUAUGUAGGAUAUGCGCGGCGAGCCUGAGCAGAAGGACAUGAGGAUCACCCAUGUGUUGCGGUCUGAGUACUGAUCGCU | 30.1 | 155 | – | –
9 | UAGAUGGGAGGAUAUACGUAGUUGCAGGUUCGUGUGGUGCUACAUGAGGAUCACCCAUGUAGAAGGCCCGUCUU | 14.7 | 40.6 | – | –
10 | UUGUACCGGUGAGGAUAUUUUUGAUAGAACUUUAUGAUAUACAUGAGGAUCACCCAUGUUACUUUAAAGAAGGCAUCGGAUUAU | 19.4 | 15.3 | – | –
11 | CAUCUAUUUAGAGGAUAUGGUGACGAAAAGCUACCAGAAGGCUAAGUACAUGAGGAUCACCCAUGUGCGUGGGCGCUUAGGGUC | 9.93 | 47.8 | – | –
12 | AAAGCAACAUGAGGAUCACCCAUGUAGGAUAUCGCUAUUGUAAUCAUGAAACAUGAUUACAAUAGCGAGAAGGACAUAUGGCCC | 10.8 | 31.7 | – | –
13 | UACGAUGUACAUGAGGAUCACCCAUGUCAUAUGCCCGUGACACAGGAUAUCCAGGAUAGGCCAAAGGAGAAGGGUGAUCCGCGG | – | – | 66.9 | 139
14 | GCGUCAGAAUUAAUUGUGACAUACAGAAGGCAAUAGUUAAUUUCAGACAUGAGGAUCACCCAUGUUGAGGAUAUGUAGAGAAUC | 11.8 | 10.5 | – | –
15 | GUAGCAUACCGAGGAUAUUCAUACCGGAAACGGACAUGAGGAUCACCCAUGUGGCGAAAGCCUUGGGAGAAGGCGGAAUGCUAC | – | – | 552 | 25.1
16 | AGUGUCAUCGAGAAGGCCUCAUGAACAUGAGGAUCACCCAUGUAAUAUGGGAGGAUAUCGAUGAUACAGCUACGUUUCGUAGCA | – | – | 51.4 | 33.9
17 | AUAAAACAUGAGGAUCACCCAUGUAGACACGAUGGAGGAUAUACUAGAUCGAAAGAUCUAGUAGAAGGCCGACGUA | – | – | 21.3 | 22.8
18 | UCGUAUAAGGGCAUUACACAUGAGGAUCACCCAUGUACGUUAGAGGAUAUGCAUUCCAGUCGAACGUAGAAGGCUAGAGAAGGG | 118 | 117 | – | –
19 | AACAUGGUACAGAAGGGCAAUUUAUUUAUUUAUUAUUUAGAACAGCAUUGCAGGAUAUGUUUAACAUGAGGAUCACCCAUGUAC | – | – | 84.4 | 15.8
20 | UUUUGGCAUGUAGGAUAUGGGUCCGAUUAGGAUUUAGAAGGACAUGAGGAUCACCCAUGUGCAUUUAAUUGGUCAUUACCUUUU | 84.9 | 115 | – | –
21 | CCGGUUGGCGCAGGAUAUACAUGAGGAUCACCCAUGUUCAUCAGGAUCACCGAUGAGUUUUUGUUGUAGAAGGGUGGCCCGGCC | 35.2 | 37.2 | – | –
22 | UUAUCUUGUCAAGGAUAUGUAGUAUUGAUCUGAAAACAUGAGGAUCACCCAUGUAUACGGUGGGAACAGAAGGUGAAUGUUGAA | 679 | 670 | – | –
23 | CCGAUGUUAGGAUAUACUGCCCGUGGGAUAAACGCCGGGUAGUAGAAGGAACAUGAGGAUCACCCAUGUGACAC | 39.6 | 220 | – | –

Source: the EternaBench riboswitch data
